We go through three compounds from ChEMBL document CHEMBL4118144, “Design, Synthesis, and Testing of Potent, Selective Hepsin Inhibitors via Application of an Automated Closed-Loop Optimization Platform” (J Med Chem, 2018).

Series [1] is described as follows: Half life in mouse liver microsomes at 3 uM preincubated for 5 mins followed by NADPH addition by LC-MS/MS analysis. The format is ADME, microsome.
Series [2] can be described thus: Half life in human liver microsomes at 3 uM preincubated for 5 mins followed by NADPH addition by LC-MS/MS analysis. The format is ADME, microsome. In general terms: Liver microsomes are a subcellular fraction often used to study metabolism.
A short description of series [3]: Kinetic solubility of the compound in PBS at pH 7.4 at 6.75 to 200 uM after 90 mins by UV absorbance based assay. The format is physicochemical. The settings on record: read-out: Kinetic_solubility.
Series [4] concerns the target Serine protease hepsin (Homo sapiens, UniProt P05981, D161E/R162K). In words: Inhibition of recombinant C-terminal His10-tagged human Hepsin (R45 to […] residues) D161E/ R162K double mutant expressed in mouse NS0 cells using Boc-QRR-AMC as substrate after 15 mins by manual fluorescence assay.
The target in series [5] is Urokinase-type plasminogen activator (Homo sapiens, UniProt P00749). Description: Inhibition of recombinant C-terminal His10-tagged human uPA (M1 to L431 residues) expressed in mouse NS0 cells using Z-GGR-AMC as substrate after 15 mins by manual fluorescence assay.
Series [6] deals with Serine protease hepsin (Homo sapiens, UniProt P05981). In words: Inhibition of doxycycline induced Hepsin in human MCF10A cells assessed as prevention in loss of HAI-1 level at 10 uM preincubated for 30 mins followed by doxycycline addition measured after 6 hrs by Immunoblot assay. In kind it is cell-based. The gist of the method:
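MCF10A-Indu20-hepsin cells (Dox-inducible hepsin) pretreated 30 min with compound or DMSO, then hepsin induced with 100 ng/mL doxycycline for 6 h; HAI-1 protein scored by immunoblot.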

In series [7] the target is T1, Chymase (Homo sapiens) (UniProt P23946).
T1 sequence (whole entry): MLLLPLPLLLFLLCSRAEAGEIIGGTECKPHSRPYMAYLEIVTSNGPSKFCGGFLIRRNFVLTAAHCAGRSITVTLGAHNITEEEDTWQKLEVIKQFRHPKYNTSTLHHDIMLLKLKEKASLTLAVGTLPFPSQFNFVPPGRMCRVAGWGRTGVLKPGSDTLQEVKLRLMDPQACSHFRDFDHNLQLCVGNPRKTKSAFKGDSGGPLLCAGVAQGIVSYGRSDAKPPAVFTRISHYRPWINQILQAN
In words: Inhibition of human chymase using Suc-Ala-Ala-Pro-Phe-AMC as substrate at 1 uM after 120 mins by fluorescence spectrophotometric method relative to control. In short, it runs like this:
(§1)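 Panel of ten serine proteases; percent inhibition read at compound concentrations of 1 µM and 10 µM, each value the mean of 2 experiments.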

Series [8] concerns the target T1, Chymase (Homo sapiens). In words: Inhibition of human chymase using Suc-Ala-Ala-Pro-Phe-AMC as substrate at 10 uM after 120 mins by fluorescence spectrophotometric method relative to control. In short, it runs like this: as §1
Series [9] addresses T2, Neutrophil elastase (Homo sapiens) (UniProt P08246).
T2 sequence (whole entry): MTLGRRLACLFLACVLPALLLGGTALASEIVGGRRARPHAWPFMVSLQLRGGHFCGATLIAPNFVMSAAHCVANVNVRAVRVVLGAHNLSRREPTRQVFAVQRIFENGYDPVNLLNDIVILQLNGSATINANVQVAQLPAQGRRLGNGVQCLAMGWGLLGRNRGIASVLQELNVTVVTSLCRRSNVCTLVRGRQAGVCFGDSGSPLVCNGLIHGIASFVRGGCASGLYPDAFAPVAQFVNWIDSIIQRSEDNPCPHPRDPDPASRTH
In words: Inhibition of elastase (unknown origin) at 1 uM relative to control. The gist of the method:
as §1

Series [10] concerns the target T2, Neutrophil elastase (Homo sapiens). Description: Inhibition of elastase (unknown origin) at 10 uM relative to control. The gist of the method:
as §1

The target of series [11] is T3, Cathepsin G (Homo sapiens) (UniProt P08311).
T3 sequence (whole entry): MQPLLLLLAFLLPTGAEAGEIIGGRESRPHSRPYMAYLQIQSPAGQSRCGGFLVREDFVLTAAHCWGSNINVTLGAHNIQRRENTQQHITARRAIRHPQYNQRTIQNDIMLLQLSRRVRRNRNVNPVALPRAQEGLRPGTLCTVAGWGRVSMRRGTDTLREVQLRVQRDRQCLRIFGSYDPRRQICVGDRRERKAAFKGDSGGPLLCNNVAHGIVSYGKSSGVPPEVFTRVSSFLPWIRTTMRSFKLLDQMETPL
In words: Inhibition of human cathepsin G using Suc-Ala-Ala-Pro-Phe-AMC as substrate at 10 uM after 30 mins by fluorescence spectrophotometric method relative to control. The gist of the method: as §1

For series [12], the target named is Dipeptidyl peptidase 4 (Homo sapiens) (UniProt P27487). In words: Inhibition of recombinant full length human dipeptidyl peptidase 4 using GP-AMC as substrate at 10 uM after 10 mins by fluorescence spectrophotometric method relative to control. In short, it runs like this:
as §1

Series [13] deals with Trypsin (Homo sapiens) (UniProt P07477+P07478+P35030). In words: Inhibition of human trypsin using Z-Gly-Pro-Arg-AMC as substrate at 10 uM after 60 mins by fluorescence spectrophotometric method relative to control. In kind it is protein assay. In short, it runs like this:
as §1

Series [14] addresses Plasma kallikrein (Homo sapiens) (UniProt P03952). Description: Inhibition of human plasma kallikrein using H-D-Pro-Phe-Arg-pNA as substrate at 1 uM after 30 mins by spectrophotometric method relative to control. The gist of the method:
as §1

Series [15] deals with T2, Neutrophil elastase (Homo sapiens). Description: Inhibition of human ELA2 using N-MeOSuc-Ala-Ala-Pro-Val-pNA as substrate at 1 uM after 60 mins by spectrophotometric method relative to control. In short, it runs like this: as §1
Series [16] concerns the target Coagulation factor X (Homo sapiens) (UniProt P00742). Description: Inhibition of factor 10a (unknown origin) at 10 uM after 15 mins by fluorescence assay relative to control. The gist of the method:
as §1

In series [17] the target is T4, Hepatocyte growth factor activator serine protease (Homo sapiens) (UniProt Q04756).
T4 sequence (whole entry): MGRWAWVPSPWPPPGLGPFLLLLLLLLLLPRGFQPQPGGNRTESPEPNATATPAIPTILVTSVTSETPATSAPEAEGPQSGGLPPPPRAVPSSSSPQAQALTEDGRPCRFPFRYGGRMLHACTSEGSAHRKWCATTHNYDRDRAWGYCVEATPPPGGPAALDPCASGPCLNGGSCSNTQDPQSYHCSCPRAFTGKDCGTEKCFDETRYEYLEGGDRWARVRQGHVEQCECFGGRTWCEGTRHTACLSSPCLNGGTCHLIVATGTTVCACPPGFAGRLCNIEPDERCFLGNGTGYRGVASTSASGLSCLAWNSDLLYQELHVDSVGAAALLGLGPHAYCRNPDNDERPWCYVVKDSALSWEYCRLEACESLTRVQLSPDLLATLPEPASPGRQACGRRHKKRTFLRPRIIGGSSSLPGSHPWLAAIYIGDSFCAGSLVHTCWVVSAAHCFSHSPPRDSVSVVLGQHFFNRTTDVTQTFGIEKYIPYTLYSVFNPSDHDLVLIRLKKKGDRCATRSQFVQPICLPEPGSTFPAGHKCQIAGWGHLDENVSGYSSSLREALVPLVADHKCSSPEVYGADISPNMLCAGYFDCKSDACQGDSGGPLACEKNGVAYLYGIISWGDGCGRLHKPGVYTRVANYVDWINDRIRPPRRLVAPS
Description: Inhibition of C-terminal 10-His tagged recombinant human HGFA (Gln36 to Ser655 residues) expressed in mouse […] cells 1 uM after 15 mins by fluorescence assay relative to control. The format is cell-based.

Each structure is given as a SMILES string. ≈ marks a conversion by molar mass, not a printed value. Calls of active or inactive are those of the source. The calls are words filed in the database; no cut-off is given here.

Plasma kallikrein (Homo sapiens), sequence (P03952 20-390 limits assumed): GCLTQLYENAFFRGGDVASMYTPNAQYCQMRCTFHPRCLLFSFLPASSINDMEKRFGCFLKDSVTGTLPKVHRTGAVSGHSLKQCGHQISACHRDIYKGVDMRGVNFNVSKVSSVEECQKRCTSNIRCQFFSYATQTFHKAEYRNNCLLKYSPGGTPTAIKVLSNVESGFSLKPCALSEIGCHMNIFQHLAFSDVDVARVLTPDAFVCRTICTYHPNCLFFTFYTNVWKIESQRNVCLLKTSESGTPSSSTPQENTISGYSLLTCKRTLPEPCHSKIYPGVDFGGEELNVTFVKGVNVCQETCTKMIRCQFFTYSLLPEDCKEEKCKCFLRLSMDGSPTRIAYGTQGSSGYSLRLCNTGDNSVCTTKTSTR
Plasma kallikrein (Homo sapiens), sequence (P03952 391-638 limits assumed): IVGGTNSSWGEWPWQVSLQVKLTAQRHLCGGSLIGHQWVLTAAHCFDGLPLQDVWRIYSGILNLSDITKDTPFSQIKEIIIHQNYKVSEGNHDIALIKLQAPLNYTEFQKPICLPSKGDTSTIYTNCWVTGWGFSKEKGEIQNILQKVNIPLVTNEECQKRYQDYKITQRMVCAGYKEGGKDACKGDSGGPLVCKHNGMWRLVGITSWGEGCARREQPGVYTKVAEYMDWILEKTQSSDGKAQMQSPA
Coagulation factor X (Homo sapiens), sequence (P00742 41-179 limits assumed): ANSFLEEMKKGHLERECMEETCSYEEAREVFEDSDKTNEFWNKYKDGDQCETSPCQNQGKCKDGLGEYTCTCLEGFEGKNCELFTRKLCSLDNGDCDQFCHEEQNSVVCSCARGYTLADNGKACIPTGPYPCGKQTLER
Coagulation factor X (Homo sapiens), sequence (P00742 235-488 limits assumed): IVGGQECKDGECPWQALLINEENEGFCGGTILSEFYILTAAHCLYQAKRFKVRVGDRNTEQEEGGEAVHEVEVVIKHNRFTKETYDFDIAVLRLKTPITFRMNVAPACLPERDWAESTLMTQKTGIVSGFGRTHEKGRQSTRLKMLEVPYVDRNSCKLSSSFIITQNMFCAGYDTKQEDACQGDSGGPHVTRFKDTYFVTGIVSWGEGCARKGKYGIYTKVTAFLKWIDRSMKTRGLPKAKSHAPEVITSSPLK
Dipeptidyl peptidase 4 (Homo sapiens), sequence (P27487 whole entry, looked up): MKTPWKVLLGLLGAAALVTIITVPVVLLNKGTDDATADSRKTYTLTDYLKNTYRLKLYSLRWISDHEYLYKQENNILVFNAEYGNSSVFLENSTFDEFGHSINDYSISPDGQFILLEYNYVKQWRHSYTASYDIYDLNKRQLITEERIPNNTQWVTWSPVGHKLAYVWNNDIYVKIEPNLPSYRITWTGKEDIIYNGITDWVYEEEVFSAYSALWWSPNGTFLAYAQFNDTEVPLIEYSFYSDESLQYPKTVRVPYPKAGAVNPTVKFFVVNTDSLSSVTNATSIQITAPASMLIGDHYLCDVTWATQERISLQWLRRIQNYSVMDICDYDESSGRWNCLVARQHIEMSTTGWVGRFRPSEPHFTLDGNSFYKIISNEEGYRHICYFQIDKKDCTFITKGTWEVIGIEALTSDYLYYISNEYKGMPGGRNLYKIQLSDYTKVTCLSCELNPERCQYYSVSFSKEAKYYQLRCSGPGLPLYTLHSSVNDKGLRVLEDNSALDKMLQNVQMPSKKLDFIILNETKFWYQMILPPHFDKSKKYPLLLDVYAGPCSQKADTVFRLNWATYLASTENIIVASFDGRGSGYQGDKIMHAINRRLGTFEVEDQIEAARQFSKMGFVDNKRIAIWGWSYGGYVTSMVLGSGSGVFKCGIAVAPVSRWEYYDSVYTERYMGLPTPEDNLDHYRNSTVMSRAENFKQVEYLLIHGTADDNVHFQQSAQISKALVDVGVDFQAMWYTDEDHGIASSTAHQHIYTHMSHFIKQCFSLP
Serine protease hepsin (Homo sapiens, UniProt P05981), sequence (P05981 1-162 limits assumed): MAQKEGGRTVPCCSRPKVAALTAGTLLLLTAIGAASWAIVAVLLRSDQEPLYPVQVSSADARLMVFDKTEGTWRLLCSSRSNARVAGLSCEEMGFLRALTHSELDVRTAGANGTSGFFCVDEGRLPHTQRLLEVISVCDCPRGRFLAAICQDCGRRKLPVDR
Serine protease hepsin (Homo sapiens, UniProt P05981), sequence (P05981 163-417 limits assumed): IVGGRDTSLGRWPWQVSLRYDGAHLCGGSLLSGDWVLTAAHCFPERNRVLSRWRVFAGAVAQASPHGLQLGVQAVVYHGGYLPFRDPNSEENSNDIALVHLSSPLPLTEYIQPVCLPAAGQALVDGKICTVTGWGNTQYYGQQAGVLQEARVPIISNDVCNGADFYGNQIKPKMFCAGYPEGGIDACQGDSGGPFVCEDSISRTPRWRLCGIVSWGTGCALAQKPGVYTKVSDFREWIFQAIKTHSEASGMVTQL

Consider `N=C(N)c1ccc(NC(=O)[C@H](NS(=O)(=O)c2ccc(F)cc2)C2CCCCC2)cc1`, for which the half-life at 3 µM amounted to 0.8 h in [1] and 0.267 h in series [2]. In series [3], the solubility kinetic at 1.5 h came out at 200 µM (≈ 86.5 µg/mL). Further, the values for the IC50 in [4] and in series [5] were 0.19 µM and 280 µM, respectively. The inhibition result in series [6] is “inactive”. Further, the inhibition in [7], in series [8], in [9], in series [10], in series [11] and in series [12] was below 10% each time. Also, the inhibition in series [13] was 97%; in [14], 12%; in [15], below 10%; in series [16], below 10%; in series [17], 10%.

As for `Cc1ccc(S(=O)(=O)N[C@@H](C(=O)Nc2ccc(C(=N)N)cc2)C2CCCCC2)cc1`, the half-life at 3 µM is 1.23 h in [1] and 1.48 h in series [2]. The solubility kinetic at 1.5 h in series [3] was above 200 µM. In addition, the IC50 in [4] was in the range of 0.038 to 0.07 µM; in [5] it was 10 to 1950 µM. In series [6], the inhibition result was “inactive”. Also, the inhibition in series [7], in [8], in [9], in series [10], in series [11] and in series [12] was below 10% in each case. Besides, the inhibition in series [13] is 96%; in series [14] it was below 10%; in series [15], below 10%; in [16], below 10%; in [17] it was 18%.

As for `Cc1ccc(S(=O)(=O)N[C@@H](C(=O)Nc2ccc(C(=N)N)cc2)c2ccccc2)cc1`, the half-life at 3 µM was 1.8 h in series [1] and 0.883 h in series [2]. For the same compound, the solubility kinetic at 1.5 h in series [3] is above 200 µM. Also, the values for the IC50 in series [4] and in series [5] were 0.022 µM and 140 µM, respectively. In series [6], the inhibition result is “Active”. In addition, the inhibition in series [7], in [8], in series [9], in series [10], in series [11] and in series [12] was below 10% throughout. Further, the inhibition was 93% in series [13]; 34% in series [14]; below 10% in series [15]; below 10% in [16]; 16% in series [17].

The half-life is how long it takes for the measured level to halve. As usually defined, the IC50 is the point on the concentration scale where inhibition reaches its midpoint. Usually inhibition stands for the share of the control response that was lost under treatment.
